Assay results: ChEMBL document CHEMBL3421626, “Prenylated benzophenones from Triadenum japonicum” (2015)
Values after ≈ are worked out from the molar mass of the structure shown. Numbered stars: 1 amine (or outer) side, 2 acyl side, 3 side chain; on linkers, the order of the positions; unused ones are H or OH. Bridge positions count the residues as written; N and C are the ends. Square brackets hold non-standard residues; d marks the D form. Peptide text beside a SMILES is read from it. * marks the point of attachment. hTyr(3S-OH,4S-OH,3'-OSO3H) = N[C@H](C(=O)O)[C@H](O)[C@@H](O)c1ccc(O)c(OS(=O)(=O)O)c1; Orn(4R-OH,5R-OH) = O=C([C@H](C[C@@H](O)[C@@H](O)N[*:3])N[*:1])[*:2]; Pro(3S-OH,4S-Me) = C[C@H]1CN[C@H](C(=O)O)[C@H]1O; X1 = CCCCCOc1ccc(-c2cc(-c3ccc(C(=O)*)cc3)no2)cc1; Gln(3R-OH) = NC(=O)C[C@@H](O)[C@H](N)C(=O)O; Hyp = O=C(O)[C@@H]1C[C@@H](O)CN1

Experiments:
Format in all cases: functional
[1] = tested on: Escherichia coli; test: Antimicrobial activity against Escherichia coli assessed as reduction in bacterial growth incubated for 48 hrs by microbroth dilution method
Method in brief: (§1)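 Panel assay run per a previously reported protocol. Amphotericin B, micafungin, hygromycin B and kanamycin served as control agents across the organism panel.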

[2] = tested on: Staphylococcus aureus; test: Antimicrobial activity against Staphylococcus aureus assessed as reduction in bacterial growth incubated for 48 hrs by microbroth dilution method; method in brief: as §1
[3] = tested on: Bacillus subtilis; test: Antimicrobial activity against Bacillus subtilis assessed as reduction in bacterial growth incubated for 48 hrs by microbroth dilution method; method in brief: as §1
[4] = tested on: Micrococcus luteus; test: Antimicrobial activity against Micrococcus luteus assessed as reduction in bacterial growth incubated for 48 hrs by microbroth dilution method; method in brief: as §1
[5] = tested on: Aspergillus niger; test: Antimicrobial activity against Aspergillus niger IFM62678 assessed as reduction in […] growth incubated for 48 hrs by microbroth dilution method; details: IFM62678, 48 h; method in brief: as §1
[6] = tested on: Trichophyton mentagrophytes; test: Antimicrobial activity against Trichophyton mentagrophytes IFM62679 assessed as reduction in […] growth incubated for 48 hrs by microbroth dilution method; details: IFM62679, 48 h; method in brief: as §1
[7] = tested on: Candida albicans; test: Antimicrobial activity against Candida albicans IFM62680 assessed as reduction in […] growth incubated for 48 hrs by microbroth dilution method; details: IFM62680, 48 h

SMILES	MIC [1]	MIC [2]	MIC [3]	MIC [4]	IC50 [5]	IC50 [6]	IC50 [7]
CN[C@H]1C[C@@H](N)[C@H](O)[C@@H](O[C@@H]2O[C@H](CO)[C@H](O)[C@H]3O[C@@]4(O[C@H]23)O[C@H]([C@H](N)CO)[C@H](O)[C@H](O)[C@H]4O)[C@@H]1O	2 µg/mL (≈ 3.79 µM)	0.5 µg/mL (≈ 0.948 µM)	2 µg/mL (≈ 3.79 µM)	1 µg/mL (≈ 1.9 µM)	1 µg/mL (≈ 1.9 µM)	1 µg/mL (≈ 1.9 µM)	3.9 µg/mL (≈ 7.39 µM)
CC(C)=CC[C@]12C[C@H]3C[C@@H](C(C)(C)OO)OO[C@]3(C)C[C@](CC=C(C)C)(C1=O)C(O)=C(C(=O)c1ccccc1)C2=O							8 µg/mL (≈ 14.1 µM)
C[C@@H]1[C@H](O)[C@@H](C)/C=C/C=C/C=C/C=C/C=C/C=C/C=C/[C@H](O[C@@H]2O[C@H](C)[C@@H](O)[C@H](N)[C@@H]2O)C[C@@H]2O[C@](O)(C[C@@H](O)C[C@@H](O)[C@H](O)CC[C@@H](O)C[C@@H](O)CC(=O)O[C@H]1C)C[C@H](O)[C@H]2C(=O)O [AMPHOTERICIN B]	> 31.2 µg/mL	> 31.2 µg/mL	> 31.2 µg/mL	> 31.2 µg/mL	1.8 µg/mL (≈ 1.95 µM)	3.9 µg/mL (≈ 4.22 µM)	1 µg/mL (≈ 1.08 µM)
CCCCCOc1ccc(-c2cc(-c3ccc(C(=O)N[C@H]4C[C@@H](O)[C@@H](O)NC(=O)[C@@H]5[C@@H](O)[C@@H](C)CN5C(=O)[C@H]([C@H](O)CC(N)=O)NC(=O)[C@H]([C@H](O)[C@@H](O)c5ccc(O)c(OS(=O)(=O)O)c5)NC(=O)[C@@H]5C[C@@H](O)CN5C(=O)[C@H]([C@@H](C)O)NC4=O)cc3)no2)cc1 [MICAFUNGIN] (X1-[Orn(4R-OH,5R-OH)]T[Hyp][hTyr(3S-OH,4S-OH,3'-OSO3H)][Gln(3R-OH)][Pro(3S-OH,4S-Me)]; lactam 1-C)	> 62.5 µg/mL	0.5 µg/mL (≈ 0.394 µM)	0.5 µg/mL (≈ 0.394 µM)	7.8 µg/mL (≈ 6.14 µM)	< 0.1 µg/mL	< 0.1 µg/mL	< 0.1 µg/mL

The next lines start with results.

MIC [1]	MIC [2]	MIC [3]	MIC [4]	SMILES	IC50 [5]	IC50 [6]	IC50 [7]
8 µg/mL (≈ 15.9 µM)	16 µg/mL (≈ 31.8 µM)	16 µg/mL (≈ 31.8 µM)	32 µg/mL (≈ 63.7 µM)	CC(C)=CC[C@@H]1C[C@@]2(CC=C(C)C)C(=O)C3(CC=C(C)C)C[C@]1(C)[C@]2(O)/C(=C(/O)c1ccccc1)C3=O	16 µg/mL (≈ 31.8 µM)	8 µg/mL (≈ 15.9 µM)	32 µg/mL (≈ 63.7 µM)
< 0.1 µg/mL	< 0.1 µg/mL	< 0.1 µg/mL	1 µg/mL (≈ 2.06 µM)	NC[C@H]1O[C@H](O[C@H]2[C@H](O)[C@@H](O[C@H]3O[C@H](CO)[C@@H](O)[C@H](N)[C@H]3O)[C@H](N)C[C@@H]2N)[C@H](O)[C@@H](O)[C@@H]1O [KANAMYCIN]	31.3 µg/mL (≈ 64.6 µM)	7.8 µg/mL (≈ 16.1 µM)	> 62.5 µg/mL
